This is a sample that favours compounds with a hit; in the whole collection about 0.97% have one here.
TNF necrop inh = blocks TNF-alpha induced death of Jurkat FADD-/- cells. activation (protection from cell death), % at 10 µM. 220,000 compounds, 0.068% hits. Jurkat FADD-/- TNF necroptosis rescue, ATP luminescence, 24 h; 0 = TNF only, 100 = no-TNF cells;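 active means activation, meaning protection from cell death, of at least 50% relative to plate controls; inactive means activation below 50%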;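 further: necroptosis triggered by 40 ng/mL TNF-alpha added together with compound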
zVAD death inh = L929 zVAD cell death inhibition. viability rescue, % at 10 µM. 220,000 compounds, 0.38% hits. AID 1377. L929 zVAD necroptosis rescue, ATP luminescence, 24 h; with zVAD 60 µM;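 active means activation, scaled between plate controls, above about 75%, limit read from the data; inactive means activation under that limit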;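 further: 0% = zVAD with DMSO and 100% = DMSO alone without zVAD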
B2AR ag = human beta-2 adrenergic receptor agonism by FAP | P07550 | Am2.2-beta2AR cells, FAP receptor internalization, flow cytometry | response, % (test concentration not listed) | 340,000 compounds, 0.43% hits;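 active means response above a set limit, near 3 SD of response in nonfluorescent compounds, cut at about 42% in these data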
Target sequence (P07550 whole entry, looked up): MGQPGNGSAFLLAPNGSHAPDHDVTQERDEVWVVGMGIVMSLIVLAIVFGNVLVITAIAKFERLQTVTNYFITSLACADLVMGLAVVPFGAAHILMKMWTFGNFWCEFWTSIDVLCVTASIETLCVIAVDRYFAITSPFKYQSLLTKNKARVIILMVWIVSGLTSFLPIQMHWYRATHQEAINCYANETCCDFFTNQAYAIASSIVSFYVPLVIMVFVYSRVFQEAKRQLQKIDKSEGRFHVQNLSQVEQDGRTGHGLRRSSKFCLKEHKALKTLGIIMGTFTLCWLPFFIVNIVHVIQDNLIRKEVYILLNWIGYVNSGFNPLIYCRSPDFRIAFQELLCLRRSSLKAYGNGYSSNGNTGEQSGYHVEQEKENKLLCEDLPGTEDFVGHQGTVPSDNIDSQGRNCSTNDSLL
Mdm2 ligase inh = Mdm2 E3 ligase (human) inhibition; Q00987; cell-based MDM2 ubiquitination luciferase reporter, 2 h; 0 = plate control, 100 = twice control, blank-subtracted; signal enhancement, % at 5 µM; 210,000 compounds, 0.11% hits; AID 1230;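 active means signal enhancement of 30% or more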;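 further: luminescence tracks abundance of the self-degrading MDM2-luciferase fusion protein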
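Assay system: stable mammalian line carrying autodegrading MDM2–luciferase fusion reporter; amount: 2000 cells seeded into each well; buffer or medium: DMEM; benchmarks: plate control and blank wells; signal: luciferase luminescence; timing: 2 h compound exposure at 37 °C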
Dynein transport = dynein cargo transport inhibition | 3617.4 mouse cells, GR-EGFP nuclear translocation imaging; test concentration mostly 20 µM; stimulated with dexamethasone, 1 µM; hits give low values | z-score, hits read low | 220,000 compounds, 0.47% hits;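 active means plate z-score of nuclear minus cytoplasmic receptor signal below a set negative limit, without overly bright fluorescence or cell loss, cut at about -3.5 in these data, passing the limit was not always enough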;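 further: z-score of nuclear minus cytoplasmic ring GR-EGFP intensity difference per well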
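medium = tetracycline-free induction medium containing charcoal-stripped FBS | also added = 1.0 µM final dexamethasone stimulus | schedule = 48 h induction, 1 h compound, 30 min dex at 37 °C | technique = fixed, Hoechst-stained cells imaged at 10x for EGFP | measure = GR-EGFP nuclear translocation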
Beta2AR ag CP1 = activates human beta-2 adrenergic receptor. 1,100 compounds, 25% hits. Am2.2-beta2AR cells, FAP surface receptor, flow cytometry; hits give low values. percent response (surface receptor), % at 10 µM. shares compounds with B2AR ag;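 active means surface receptor percent response at or below 58%, roughly 3 SD from nonfluorescent compounds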
B2AR FAP counter = counter-screen for beta-2AR agonists: fluorescence in Am2.2 cells | shares compounds with B2AR ag | calls only at 10 µM | FAP fluorogen flow cytometry, fluorescence counterscreen; hits give low values | 1,100 tested, under 10 active;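 active means percent response below a set limit in fluorescence channel 1 and below 50% in channel 8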
An asterisk follows results filed as active; i = inactive; . = no result given; ! = not confirmed by another sample.

SMILES	TNF necrop inh	zVAD death inh	B2AR ag	Mdm2 ligase inh	Dynein transport	Beta2AR ag CP1	B2AR FAP counter
Cc1cc(C)c2c(=O)n(CC(=O)N3CCC(Cc4ccccc4)CC3)sc2n1	-6	0	.	-11	-1.5	.	.
CCCc1ccc(OCc2nc(-c3ccc(NC(=O)c4cccs4)cc3)no2)cc1	1	1	-5	-10	0.73	75	i
OC(CNCCc1ccccc1)c1ccccc1 (stereo unspecified)	1	0	7	-23	-0.14	105	i
COc1ccc(/C=C2\SC(=S)N(CCC(=O)Nc3ccc(C(=O)O)cc3)C2=O)cc1	.	.	9	.	.	.	.
COc1ccc(C)cc1S(=O)(=O)N(C)CC(=O)N1CCN(c2ccccc2)CC1	1	4	-6	-14	0.39	104	i
CCOc1cc(C(=S)N2CCOCC2)ccc1OS(=O)(=O)c1ccccc1[N+](=O)[O-]	0	-1	6	0	0.3	87	i
Oc1ccc2ccccc2c1C=NNc1ccccn1	.	.	-1	.	.	.	.
CCOC(=O)Cn1nnnc1CN(Cc1ccc(OC)cc1)Cc1cc2cc(CC)ccc2[nH]c1=O	-7	1	86*	-14	-0.97	103	i
CCN(CC)CCOC(=O)C1(c2ccccc2)CCOCC1	0	0	30	-26	-0.38	.	.
COc1cccc(CNC(=O)C(C)n2ccc3cc(S(=O)(=O)N4CCCCCC4)ccc32)c1 (stereo unspecified)	.	.	47*	.	.	112	i
CCc1ccc(CN(C)C(=O)c2cc(COc3cncc(Cl)c3)on2)cc1	.	.	.	.	.	106	i
COc1ccc2c(c1)[nH]c1c(=O)n(/N=C/C3C(C)C=C(C)CC3C)c(=O)[nH]c12 (stereo unspecified)	0	0	8	-17	-0.1	.	.
COC(=O)c1ccc(NC(=O)COc2cccc3c2OC(C)(C)C3)cc1	.	.	3	.	.	.	.
CCOC(=O)c1ccc(NC(=O)Nc2ccc(Cl)cn2)cc1	1	62	9	16	-1.1	.	.
CC(C)c1ccc(N2C(=O)CSC23C(=O)N2CCCc4cccc3c42)cc1 (stereo unspecified)	1	0	-1	-1	0.17	.	.
OC(c1cc(C(F)(F)F)nc2c(C(F)(F)F)cccc12)C1CCCCN1 (stereo unspecified)	.	.	36	.	.	99	i
Cc1cccc(NC(=O)CCN2C(=O)c3ccccc3C2=O)n1	0	0	-3	-6	0.37	.	.
Cc1ccc(S(=O)(=O)c2ccc([N+](=O)[O-])o2)cc1	.	.	86*	.	.	16*	i
O=C(O)/C=C/c1cnc[nH]1	2	2	-6	.	-0.0059	.	.
CCC1(c2ccccc2)NC(=O)N(CC(=O)N(C)Cc2c(F)cccc2Cl)C1=O (stereo unspecified)	.	.	82*	.	.	101	i
Fc1ccc([C@@H]2CCNC[C@H]2COc2ccc3c(c2)OCO3)cc1	.	.	45*!	.	.	94	i
COc1ccc(CSc2ccc(-c3nc4ccccn4c3NCc3ccccc3)cc2OC)cc1	.	.	75*	.	.	63	i
N#CCC(=O)Nc1ccc(C(=O)OCC(=O)c2ccc3c(c2)OCO3)cc1	.	.	-5	.	.	.	.
CCCCC(=O)Nc1ccc(S(=O)(=O)N2CCCCC2c2cccnc2)cc1 (stereo unspecified)	.	.	129*	.	.	27*	i
O=C(COc1ccc(S(=O)(=O)N2CCCCC2)cc1)Nc1ccccc1F	.	.	-2	.	.	104	i
SMILES	TNF necrop inh	zVAD death inh	B2AR ag	Mdm2 ligase inh	Dynein transport	Beta2AR ag CP1	B2AR FAP counter
CC(=O)c1cccc(NC(=O)c2cccc(N3C(=O)c4ccccc4C3=O)c2)c1	.	.	7	.	.	100	i
Cc1ccc(-c2csc3nc(C)n(N)c(=O)c23)o1	-1	0	-2	-31	-0.27	.	.
Cc1ccc(NC(=O)Nc2cccc(C)n2)cc1	.	.	0	.	.	.	.
CC1CCN(C(=O)COC(=O)c2ccccc2C(=O)c2ccccc2)CC1	.	.	-2	.	.	113	i
COc1ccccc1CC(=O)Nc1ccc(-c2noc(COc3ccc(Br)cc3)n2)cc1	0	0	-8	-18	-0.28	.	.
CC(=O)Nc1ccc(S(=O)(=O)N2CCCCC2c2cccnc2)cc1 (stereo unspecified)	1	2	-8	1	0.42	21*	i
COC(=O)C1=C(C)N(Cc2ccc(C)cc2)C(=O)/C1=C\c1ccc(O)c(OC)c1	-9	0	26	-5	-2.1	.	.
Cc1cc(C)n2c(Br)c(CSc3nc4ccccc4s3)nc2n1	-4	0	47*	-2	0.35	79	i
N#Cc1cc(-c2ccccc2)nnc1Oc1ccccc1Cl	1	0	57*	9	-0.023	18*	i
O=C(CSc1ccc(Cl)cc1)Nc1ccccc1N1CCN(C(=O)c2ccccc2)CC1	-1	0	43*	14	-0.46	65	i
c1ccc(-n2c(Cc3cn4ccsc4n3)nnc2N2CCOCC2)cc1	-2	0	8	-10	-0.45	.	.
O=C(c1ccco1)n1nc(-c2ccc(Cl)cc2)nc1NCc1ccco1	0	1	-7	-17	-0.7	.	.
COc1ccccc1NS(=O)(=O)c1cccc(NC(=O)c2nc3nc(C)cc(C)n3n2)c1	-1	-1	-2	-9	-0.26	136	i
O[C@@H](CNC[C@H](O)c1ccccc1)c1ccccc1	1	.	-10	-3	-0.58	111	i
C=CCn1c(CCNC(=O)c2cccs2)nnc1SCC(=O)Nc1cccc(Cl)c1C	1	0	60*	0	-1.2	60	i
CCOC(=O)N1CCC(N(CCN(C)C)C(=S)Nc2cc(Cl)cc(Cl)c2)CC1	2	1	-4	-8	-1.3	.	.
Cc1noc(NS(=O)(=O)c2ccc(NC(=O)C34CC5CC(C3)CC(n3cnc(Cl)n3)(C5)C4)cc2)c1C	2	0	74*	-22	0.39	84	i
COc1cc(/C=C/C(=O)OCC(=O)c2ccc[nH]2)cc(OC)c1OC	.	.	-2	.	.	.	.
COc1ccc(CNCCC(c2ccc(OC(C)C)cc2)c2ccccc2OC)cc1 (stereo unspecified)	.	.	28	.	.	78	i
O=C(COc1ccccc1F)N1c2ccccc2CCc2ccccc21	1	1	63*	-2	-0.39	15*	i
Cc1nc2ccccn2c1C(=O)c1ccccc1	-3	0	4	-3	0.66	.	.
O=Cc1ccc(O)c2ncccc12	-23	12	9	-14	-1.1	98	i
Cc1ccc(S(=O)(=O)Nc2cccc3cccnc23)cc1	-13	0	45*	-16	0.47	87	i

Screens as filed in PubChem BioAssay.
